Reference: publication PMC2585982 (Toxicology and applied pharmacology, 2008)
pEC50: −log10 of the molar value. “And” between values parts separate entries of the source, which are not always exact repeats. Equal values may be shown once. Read-outs that look alike come from different tables or passages of the source.

Key:
GSTμ = test: Western blot of liver cytosol, GSTμ protein expression; format: in vivo, mice; conditions: SENCAR mice, 35, 70, 150 mg/kg p.o.
[1] = target: mCAR-LBD fused to the Gal4 DNA binding domain (Mus musculus, UniProt O35627); test: CAR transfection assay, Gal4-mCAR LBD fusion reporter in HepG2 cells; format: cell-based, murine; conditions: HepG2, 4 μM androstanol; 250 nM TC or 0.1–100 μM isopimpinellin, 24 h
SXR and SRC-1 RID = SXR and SRC-1 RID (Homo sapiens, UniProt O75469); test: Mammalian two-hybrid assay, Gal-SRC-1 RID + VP-L-SXR in CV-1 cells; format: cell-based; conditions: isopimpinellin 50 μM, RIF 10 μM
P450s 1A1/2 = test: Liver microsomal P450 1A activity; format: in vivo, mice; conditions: mouse, in vivo
NQO = test: Liver cytosolic NQO activity; format: in vivo, mice; conditions: female SENCAR mice, 35, 70, 150 mg/kg p.o. 4 days, vs corn oil
P450 3A11 [2] = conditions: mouse, in vivo, po, 100 mg/kg
P450 3A11 [3] = test: Liver microsomal P450 3A activity; format: in vivo, mice; conditions: mouse, in vivo
PXR LBD and SRC-1 RID = PXR LBD and SRC-1 RID (Mus musculus, UniProt O54915); test: Mammalian two-hybrid assay, Gal-SRC-1 RID + VP-L-PXR in CV-1 cells; format: cell-based; conditions: isopimpinellin 50 μM; PCN 10 μM; Figure 7A
In short: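 Mammalian two-hybrid in CV-1 cells co-transfected with Gal-SRC-1 RID and/or VP-L-PXR, plus MH100-tk-luc reporter and CMX-β-gal. Cells were exposed to compound or solvent control in medium for 18–24 h. Interaction was taken as luciferase activity normalised to β-gal activity; mean ± SD.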

P450s 2B9/10 = conditions: mice treated 3 consecutive days; ref Kleiner et al., 2001; cited from earlier work
GSTa1 mRNA = test: Northern blot of liver RNA, GSTa1 mRNA in CAR; format: in vivo, mice; conditions: isopimpinellin 150 mg/kg p.o. 24 h; TC 3 mg/kg i.p. 6 h
PXR [4] = target: T1, PXR (Mus musculus, UniProt O54915); test: GAL-PXR reporter assay; format: cell-based
T1 sequence (O54915 143-430 limits assumed): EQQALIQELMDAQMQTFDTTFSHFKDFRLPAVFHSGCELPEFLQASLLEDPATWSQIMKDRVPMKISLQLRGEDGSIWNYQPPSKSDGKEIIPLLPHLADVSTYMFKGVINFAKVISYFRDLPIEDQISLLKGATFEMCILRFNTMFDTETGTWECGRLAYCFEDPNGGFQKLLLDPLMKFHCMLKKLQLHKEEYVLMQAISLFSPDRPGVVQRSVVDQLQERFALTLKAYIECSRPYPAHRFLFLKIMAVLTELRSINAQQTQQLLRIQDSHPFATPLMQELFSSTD

PXR [5] = target: T2, PXR (Mus musculus, UniProt O54915); test: PXR-DR3 reporter assay; format: cell-based
T2 sequence (O54915 1-431): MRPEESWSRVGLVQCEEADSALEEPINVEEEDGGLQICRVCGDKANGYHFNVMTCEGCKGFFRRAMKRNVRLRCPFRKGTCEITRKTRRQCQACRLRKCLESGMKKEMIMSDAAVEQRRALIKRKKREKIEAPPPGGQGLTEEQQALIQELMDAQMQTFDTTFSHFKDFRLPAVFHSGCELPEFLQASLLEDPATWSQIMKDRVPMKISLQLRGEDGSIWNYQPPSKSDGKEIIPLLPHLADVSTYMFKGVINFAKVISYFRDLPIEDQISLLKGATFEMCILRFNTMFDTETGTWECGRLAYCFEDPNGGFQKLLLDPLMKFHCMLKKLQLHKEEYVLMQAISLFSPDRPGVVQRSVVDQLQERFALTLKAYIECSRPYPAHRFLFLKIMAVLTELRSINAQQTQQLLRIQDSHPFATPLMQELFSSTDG
T2 sequence (P19793 1-462 partner): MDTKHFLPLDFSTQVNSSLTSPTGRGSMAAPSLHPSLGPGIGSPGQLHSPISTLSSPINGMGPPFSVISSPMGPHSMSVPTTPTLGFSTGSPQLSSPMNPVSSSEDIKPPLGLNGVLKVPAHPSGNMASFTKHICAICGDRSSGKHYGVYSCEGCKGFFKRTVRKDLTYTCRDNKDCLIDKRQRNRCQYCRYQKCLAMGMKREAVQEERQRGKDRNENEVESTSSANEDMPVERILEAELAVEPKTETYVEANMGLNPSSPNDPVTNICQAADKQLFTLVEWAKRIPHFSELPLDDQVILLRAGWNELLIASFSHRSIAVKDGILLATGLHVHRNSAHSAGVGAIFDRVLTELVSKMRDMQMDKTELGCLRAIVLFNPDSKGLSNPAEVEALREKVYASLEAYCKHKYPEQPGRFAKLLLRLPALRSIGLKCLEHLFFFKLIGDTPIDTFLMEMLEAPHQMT

P450 2B10 = conditions: mouse, in vivo
GSTα = test: Western blot of liver cytosol, GSTα protein expression; format: in vivo; conditions: SENCAR mice, 35, 70, 150 mg/kg p.o., particularly at the highest doses
SXR = target: T3, SXR (Homo sapiens, UniProt O75469); test: GAL-SXR reporter assay; format: cell-based
T3 sequence (O75469 146-433 limits assumed): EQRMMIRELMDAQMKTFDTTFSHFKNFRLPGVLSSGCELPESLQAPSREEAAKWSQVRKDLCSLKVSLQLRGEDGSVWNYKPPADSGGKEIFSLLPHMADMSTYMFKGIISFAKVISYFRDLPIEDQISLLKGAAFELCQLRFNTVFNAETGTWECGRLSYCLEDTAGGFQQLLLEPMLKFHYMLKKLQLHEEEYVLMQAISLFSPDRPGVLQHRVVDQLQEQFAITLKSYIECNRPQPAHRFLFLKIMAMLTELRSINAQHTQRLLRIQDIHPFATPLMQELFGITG

Cyp2b10 mRNA = test: Northern blot of liver RNA, Cyp2b10 mRNA in CAR; conditions: isopimpinellin 150 mg/kg p.o. 24 h, TC 3 mg/kg i.p. 6 h
GSTπ = test: Western blot of liver cytosol, GSTπ protein expression; format: in vivo; conditions: SENCAR mice, 35, 70, 150 mg/kg p.o.

SXR and SRC-1 RID, sequence (Q15788 570-780 partner limits assumed, one chain of several): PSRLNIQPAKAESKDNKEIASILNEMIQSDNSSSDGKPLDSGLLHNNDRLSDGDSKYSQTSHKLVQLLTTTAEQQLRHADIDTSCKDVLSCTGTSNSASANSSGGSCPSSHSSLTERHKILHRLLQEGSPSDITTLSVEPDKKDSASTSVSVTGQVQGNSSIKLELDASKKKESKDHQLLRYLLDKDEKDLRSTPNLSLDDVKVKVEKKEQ
PXR LBD and SRC-1 RID, sequence (Q15788 570-780 partner limits assumed, one chain of several): as above
mCAR-LBD fused to the Gal4 DNA binding domain, sequence (O35627 119-358 limits assumed): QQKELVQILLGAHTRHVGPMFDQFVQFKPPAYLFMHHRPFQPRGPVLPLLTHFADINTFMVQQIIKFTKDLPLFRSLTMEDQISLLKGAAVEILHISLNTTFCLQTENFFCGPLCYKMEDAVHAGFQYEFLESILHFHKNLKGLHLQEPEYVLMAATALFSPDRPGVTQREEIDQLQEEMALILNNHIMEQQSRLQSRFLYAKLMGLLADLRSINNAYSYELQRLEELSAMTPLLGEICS

COc1c2ccoc2c(OC)c2oc(=O)ccc12 [isopimpinellin, 5,8-dimethoxypsoralen]
Hepatic expression of GST μ protein, dose-response study (GSTμ): no increase | Effect on the inhibitory effect of androstanol on Gal4 reporter expression (mCAR-LBD) [1]: counteracted | Induced interaction of receptor LBD and SRC-1 (Figure 7B) (SXR and SRC-1 RID): ~ 2 fold | P450 1 activity, liver microsomes, dose-response study (P450s 1A1/2): significant increases | Liver cytosolic NQO activity, dose-response study (NQO): increased at all doses | P450 3A11 protein expression (western blot densitometry) (P450 3A11 [2]): increased | P450 3A activity, liver microsomes, dose-response study (P450 3A11 [3]): increased | Increase in P450 3A activity (testosterone), liver microsomes (P450 3A11 [3]; po, 100 mg/kg): 3–4 fold | Induced interaction of PXR LBD and SRC-1 RID compared to the control (PXR LBD and SRC-1 RID): over 4 fold | Hepatic P450 2B9/10 activity at 1 h after the final dose (P450s 2B9/10): no elevation | Increase in hepatic P450 2B9/10 activity at 24 h after the final dose (P450s 2B9/10): 100 fold | Increase in hepatic GSTa1 mRNA, female CAR(−/−) mice (GSTa1 mRNA): ~ 3 fold | Increase in hepatic GSTa1 mRNA, male CAR(−/−) mice (GSTa1 mRNA): ~ 8 fold | Increase in hepatic GSTa1 mRNA, male and female CAR(+/+) mice (GSTa1 mRNA): 10–11 fold | pEC50 (PXR [4]): ~4.77 | Max (concentration to reach maximal effect), GAL-PXR (PXR [4]; CV-1 cells, 18–24 h): 100,000 nM | pEC50 (PXR [4]; ED50, GAL-PXR activation, CV-1 cells, 18–24 h, luciferase normalized by β-gal): 4.74 and 4.75 | Concentration to reach maximal effect, times higher than PCN (PXR [4]; GAL-PXR reporter system): 30 times | pEC50 (PXR [5]): 4.80 | Max (concentration to reach maximal effect), PXR-DR3 (PXR [5]; CV-1 cells, full length PXR): 30,000 nM | Increase in P450 2B9/10 protein expression (optical density), dose-response study (P450 2B10): 2–3 fold | P450 2B10 protein levels, dose-response study (P450 2B10): significantly elevated | P450 2B10 protein expression (western blot densitometry) (P450 2B10; po, 100 mg/kg): increased | Hepatic expression of GST α protein, dose-response study (GSTα): greatly increased | pEC50 (SXR): ~4.46 | Max (concentration to reach maximal effect), GAL-SXR (SXR; CV-1 cells, 18–24 h): 100,000 nM | pEC50 (SXR; ED50, GAL-SXR activation, CV-1 cells, 18–24 h, luciferase normalized by β-gal): 4.45 | Concentration to reach maximal effect, times higher than RIF (SXR; GAL-SXR reporter system): 10 times | Induction of hepatic Cyp2b10 mRNA, CAR(−/−) mice (Cyp2b10 mRNA): attenuated | Induction of hepatic Cyp2b10 mRNA, CAR(+/+) mice (Cyp2b10 mRNA; male and female): ~ 4 fold | Hepatic expression of GST π protein, dose-response study (GSTπ): modest increase
